Published values pooled from the literature.
Each line is one published result; the experiments were not run side by side.
pH: 7.4

Clc1cccc(Nc2ncnc3ccc(-c4cccc(N5CCOCC5)c4)cc23)c1  logD (shake flask; aqueous buffer): 5.3
CNS(=O)(=O)c1ccc(Nc2ncc(C(F)(F)F)c([C@H]3CC[C@](C)(O)CC3)n2)c(C)c1  logD (shake flask; aqueous buffer; 1 h): 3.6
C[C@H](O)c1cnc(NS(=O)(=O)c2ccc(Cl)c(Cl)c2)nc1  logD (shake flask; aqueous buffer): 0.5
COCC(=O)N1CCC[C@H](C(=O)NCc2nc(-c3ccc(C#N)cc3)cs2)C1  logD (shake flask; aqueous buffer): 1.5
N=C(CC(O)c1cc2c(F)cc(F)cc2c2cc(C(F)(F)F)ccc12)Nc1ccc(F)c(F)c1 (stereo not shown)  logD: 4.96
C=CC(=O)N1CC2(CCN(c3nc4c(c(-c5cc(O)cc6ccccc56)c3C#N)COC(C)(C)C4)C2)C1  logD: 4.3
O=C(O)c1ccc(NS(=O)(=O)c2ccc(Cl)c(Cl)c2)cc1F  logD (shake flask; aqueous buffer): -0.2
Cc1ccc(Nc2cnnc3ccc(-c4ccc(N5CCN(C)CC5)cc4)cc23)cn1  logD (shake flask; aqueous buffer): 3.5
Clc1ccc(Nc2ncnc3ccc(-c4cccc(N5CCOCC5)c4)cc23)cc1  logD (shake flask; aqueous buffer): > 4.6
C=CC(=O)N1CC2(CCN(c3nc4c(c(-c5c(C)ccc6[nH]ncc56)c3C#N)COC(C)(C)C4)C2)C1  logD: 2.8
CN1CCN(c2cccc(-c3ccc4ncnc(Nc5ccc(Cl)c(C(F)(F)F)c5)c4c3)c2)CC1  logD (shake flask; aqueous buffer): > 4.3
C=CC(=O)N1CC2(CCN(c3nc4c(c(-c5cc(O)cc6ccccc56)c3F)COC(C)(C)C4)C2)C1  logD: 4.5
CC(C)NCCOCC(=O)N1CCC[C@H](C(=O)NCc2nc(-c3ccc(C(F)(F)F)cc3)cs2)C1  logD (shake flask; aqueous buffer): 1.5
C=CC(=O)N1CC2(CCN(c3nc4c(c(-c5cc(O)cc6ccccc56)c3C)COC(C)(C)C4)C2)C1  logD: 4.3
C[C@@H]1CN(c2cccc(-c3ccc4ncnc(Nc5ncco5)c4c3)c2)C[C@H](C)O1  logD (shake flask; aqueous buffer): > 3.6
O=C(NCc1nc(-c2ccc(C(F)(F)F)cc2)cs1)[C@H]1CCCN(C(=O)CO[C@H]2CCCNC2)C1  logD (shake flask; aqueous buffer): 0.81
CC(C)N=c1cc2n(-c3ccc(Cl)cc3)c3ccccc3nc-2cc1Nc1ccc(Cl)cc1  logD (shake flask; aqueous buffer): 5.76
CN1CCC(Nc2ncnc3ccc(-c4cccc(N5CCOCC5)c4)cc23)CC1  logD (shake flask; aqueous buffer): 2.5
O=C(O)c1ccc(NS(=O)(=O)c2ccc(Cl)c(Cl)c2)c2ncccc12  logD (shake flask; aqueous buffer): 0.9
Cc1ccc(Nc2ncnc3ccc(-c4cccc(N5CCOCC5)c4)cc23)cc1  logD (shake flask; aqueous buffer): > 4.1
N#Cc1ccc(-c2csc(CNC(=O)[C@H]3CCCN(C(=O)COCCF)C3)n2)cc1  logD (shake flask; aqueous buffer): 1.6
CNS(=O)(=O)c1ccc(Nc2ncc(C(F)(F)F)c(N3CCC(C)(O)CC3)n2)c(C)c1  logD (shake flask; aqueous buffer; 1 h): 3.8
c1cc(-c2ccc3ncnc(Nc4ncco4)c3c2)nc(N2CCOCC2)n1  logD (shake flask; aqueous buffer): 3.4
CN1CCN(c2ccc(-c3ccc4nncc(Nc5ccc(OC(F)(F)F)cc5)c4c3)cc2)CC1  logD (shake flask; aqueous buffer): 5.1
CC(C)(N)COCC(=O)N1CCC[C@H](C(=O)NCc2nc(-c3ccc(C(F)(F)F)cc3)cs2)C1  logD (shake flask; aqueous buffer): 1.4
CCN(CC)c1ccc(C=NNC(=O)c2ccccn2)c(O)c1  logD (shake flask; aqueous buffer; 24 h): 3.48
CN1CCN(c2cccc(-c3ccc4ncnc(Nc5ccc([N+](=O)[O-])c(C(F)(F)F)c5)c4c3)c2)CC1  logD (shake flask; aqueous buffer): > 3.9
O=C(O)c1ccc(NS(=O)(=O)c2ccc(Cl)c(Cl)c2)cc1  logD (shake flask; aqueous buffer): 0.6
